Source: PubChem BioAssay
Sampled rows, rich in hits. Any-hit rate of the full collection: about 5.9%.
Measles CPE = compounds protecting cells from measles virus cytopathic effect, primary screen, measles RdRp inhibitor project, single point, MLSMR library, absorbance. Measles virus-infected cells, CPE protection. protection (pct of control), % at 4 µM. hit rate 1.5% among 140,000. AID 841, 2007; in the data active means protection mostly above about 24%, no sharp cut-off; inactive means mostly below about 26%
Phagocytosis inh = inhibitors of macrophage phagocytosis, primary screen, imaging, J774A.1 cells, IgG beads | J774A.1 macrophage IgG-bead phagocytosis | inhibition, % at 5 µM | hit rate 0.07% among 110,000 | AID 1029, 2008;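 active means inhibition above the mean of the plate negative controls plus 5 SD, cut at about 13% in these data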;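 further: phagocytic index as fraction of beads internalized from green versus red external bead signal; plate controls were DMSO negative control for no effect and cytochalasin-D positive control for full effect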
HIV Rev-RRE inh = HIV-1 Rev-RRE binding inhibitors, primary screen, biochemical, FRET, protein-RNA interaction; Rev peptide-RRE RNA binding; inhibition, % at 8 µM; hit rate 0.79% among 97,000; AID 704, 2007;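 active means inhibition above the screen-wide mean plus 3 SD, cut at about 35% in these data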;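 further: 0% = median DMSO wells and 100% = median Neomycin B control wells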
Target sequence (P05866 whole entry, looked up): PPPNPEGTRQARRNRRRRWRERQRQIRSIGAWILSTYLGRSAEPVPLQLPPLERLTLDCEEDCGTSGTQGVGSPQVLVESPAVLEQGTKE
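Assay system: Labelled RRE RNA duplex and labelled Rev peptide | Times: 5 min preincubation and 15 min binding, 25 °C | Detection: FRET, ex 480 nm, em 540 and 671 nm | Evaluation: % inhibition of FRET ratio versus controls | Benchmarks: DMSO wells as 0% and neomycin B wells as 100% inhibition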
PTK2B oligo ant = antagonists of Pyk2 self-association, primary screen, Q293 cells, FERM NanoBiT luminescence, HTS | Protein-tyrosine kinase 2-beta (Homo sapiens), Q14289 | hits give low values | z-score (the deposit names both 25 µM and 10 µM) | hit rate 0.83% among 99,000 | AID 1347419, 2020;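 active means Z-score of -3 or lower, scaled per plate to the spread of control and sample wells; inactive means z-score above -3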;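 further: negative z-score means lost luminescence so less FERM oligomerization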
Cav32 inh = Cav3.2 calcium influx blockers – cell-based, Fluo-4 calcium fluorescence, FDSS, MLSMR library, primary screen; Voltage-dependent T-type calcium channel subunit alpha-1H (Homo sapiens), O95180; Cav3.2-expressing cells; hits give low values; B-score at 10 µM; hit rate 4% among 100,000;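 active means single-dose well whose peak fluorescence ratio is a statistical outlier from its plate by either plate-standardised score or position-corrected B-score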
hDAT+cocaine = changed hDAT dopamine uptake under cocaine IC80, either direction, primary screen, cocaine antagonist project, cell-based, LLC-PK1 hDAT, [14C]-dopamine uptake, MLSMR; B-score at 10 µM; Sodium-dependent dopamine transporter (Homo sapiens), Q01959; AID 449768, 2010; LLC-PK1 hDAT cells, [14C]-dopamine uptake with cocaine IC80; actives deviate in either direction; hit rate 1.3% among 110,000;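 active means Z score or B-score, a plate-position-corrected score, falls beyond the plate's 99.7% confidence bounds, in either direction; inactive means both scores lie inside the 99.7% bounds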;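 further: scored against the spread of the other compound wells on the same plate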
Target sequence (Q01959 whole entry, looked up): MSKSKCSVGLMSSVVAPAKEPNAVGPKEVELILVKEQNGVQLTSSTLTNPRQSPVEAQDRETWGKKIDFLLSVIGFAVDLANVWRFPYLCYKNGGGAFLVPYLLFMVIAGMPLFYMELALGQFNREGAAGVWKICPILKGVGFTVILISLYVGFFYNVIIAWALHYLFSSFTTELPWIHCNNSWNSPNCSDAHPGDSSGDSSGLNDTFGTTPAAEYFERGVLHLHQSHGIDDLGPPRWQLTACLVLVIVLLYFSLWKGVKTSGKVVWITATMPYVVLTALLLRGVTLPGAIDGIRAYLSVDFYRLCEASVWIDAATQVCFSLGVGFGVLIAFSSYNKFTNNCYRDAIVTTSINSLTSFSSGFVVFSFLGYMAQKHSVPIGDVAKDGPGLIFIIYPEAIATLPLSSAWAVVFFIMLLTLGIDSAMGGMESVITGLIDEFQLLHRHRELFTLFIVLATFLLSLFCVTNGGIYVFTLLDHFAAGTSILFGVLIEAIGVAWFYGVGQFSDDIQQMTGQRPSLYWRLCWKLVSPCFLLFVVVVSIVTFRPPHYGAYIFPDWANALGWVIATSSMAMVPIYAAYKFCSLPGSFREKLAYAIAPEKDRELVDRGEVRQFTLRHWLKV
Numbers without * were called inactive; . = no result given; [ ] = dose if it differs, or a comment.

SMILES | Measles CPE | Phagocytosis inh | HIV Rev-RRE inh | PTK2B oligo ant | Cav32 inh | hDAT+cocaine
CCCN1C(=O)/C(=C/c2c(NCCCOC(C)C)nc3c(C)cccn3c2=O)SC1=S | 3.0 | 5.1 | 93.7*[fluorescence artefact?] | -0.5 | -1.48 | -0.786
CCCCOc1ccc(N(CC(=O)NC2CCCC2)C(=O)CCC(=O)Nc2ccccn2)cc1 | 12.5 | . | 0.6 | 0.8 | 0.0247 | 0.385
CC(=O)N(CCC(Cc1ccccc1)c1ccc2c(c1)OCO2)Cc1ccc(Cl)cc1 (stereo not given) | 12.8 | -0.1 | -1.5 | -2.13 | -3.08* | 1.02
COc1ccc(C2=CC(c3ccc(C)cc3)n3nnnc3N2)cc1 (stereo not given) | 16.7 | -2.4 | 46.8* | -0.5 | -0.428 | -0.436
CC1(C)Cc2c(sc3c2c(=N)n(Cc2ccco2)c(=O)n3CC(=O)Nc2ccccc2)CO1 | 8.3 | -1.3 | 2.5 | 0.22 | -1.18 | 0.856
CN1CCN(C(=S)Nc2cc([N+](=O)[O-])ccc2Cl)CC1 | 22.3 | -9.2 | . | 0.16 | . | .
O=[N+]([O-])c1cccc(-n2nnnc2CN2CCCCCC2)c1 | 33.2* | -0.9 | 1.1 | 1.68 | 0.404 | -0.503
Cc1ccc(C(=O)C(OC(=O)CNC(=O)c2ccc(Cl)cc2)c2ccccc2)cc1 (stereo not given) | 8.0 | 5.5 | 9.7 | -0.63 | -7.12* | 0.33
O=C(C[n+]1ccc(-c2nnc3n2CCC3)cc1)c1ccc(Cl)c(Cl)c1 | 19.7 | -11.8 | . | 2.06 | . | .
CC1Cc2ccccc2N1C(=O)CSc1nnnn1C(C)C (stereo not given) | 13.8 | . | -0.7 | 0.36 | 0.0732 | -0.703
Nc1ccc(-c2ccc(N)cc2C(F)(F)F)c(C(F)(F)F)c1 | 4.9 | -0.3 | 3.7 | -3.12* | . | 0.0832
c1ccc(OCCSc2nc3ccccc3[nH]2)cc1 | 4.8 | . | 1.4 | 1.92 | -3.63* | -0.0312
C=CCn1c(SCC(=O)Nc2sccc2C(N)=O)nc2ccccc2c1=O | 19.9 | . | 8.4 | -2.59 | 0.797 | 0.353
Cc1ccc(C(=O)COC(=O)CCc2nc3ccccc3[nH]c2=O)cc1C | 17.1 | . | 14.7 | -0.52 | -0.301 | 0.0136
CCOC(=O)C1=C(CSc2nc3c(cc2C#N)CN(C)CC3)OC(N)=C(C#N)C1c1ccc(F)cc1 (stereo not given) | 6.5 | -0.8 | 56.8* | 0.44 | . | -0.653
Cc1cccc(N2CCN(C(=O)NCc3ccc(Cl)cc3)CC2)c1 | 14.0 | . | 5.2 | 1.49 | -9.61* | -0.0495
COc1cc(/C=C2/CCC/C(=C\c3cc(O)c(OC)c(Cl)c3)C2=O)cc(Cl)c1O | 8.2 | . | -2.2 | -4.17* | 2.15 | -0.16
CC(=O)c1ccc(Nc2nc(=O)c3cccnc3s2)cc1 | 3.0 | 3.4 | 1.6 | 1.06 | . | .
COc1ccc(S(=O)(=O)NCCSCc2ccco2)cc1Cl | 8.9 | -0.5 | 3.6 | 0.57 | -5.96* | -1.14
Cc1ccc(C(=O)NNC(=S)NC(=O)COc2ccccc2)cc1 | 15.1 | . | 2.9 | 0.61 | -5.19* | 0.0189
COC(=O)c1ccc[n+](CCc2c[nH]c3ccccc23)c1 | . | . | . | . | 0.3 | 0.379
CCN1CC2=C(OC(N)=C(C#N)C2c2cccs2)/C(=C\c2cccs2)C1 (stereo not given) | 2.5 | -0.3 | 31.2 | -0.3 | -3.46* | 1.4
CC(C)=NNc1nc2sc3c(c2c(=O)[nH]1)CC(C)(C)OC3 | 5.7 | -12.5 | . | . | . | .
COc1ccc(C(NC(=O)/C=C/c2ccco2)c2ccc(OC)c(OC)c2)cc1OC | 15.3 | -9.8 | . | . | . | .
CCN(Cc1ccccc1)C(c1ccc(C(F)(F)F)cc1)c1nnnn1C(C)(C)C (stereo not given) | 5.9 | . | 6.5 | 0.11 | -4.35* | -1.94
SMILES | Measles CPE | Phagocytosis inh | HIV Rev-RRE inh | PTK2B oligo ant | Cav32 inh | hDAT+cocaine
Cc1ccccc1NC(=O)c1cccc(N2C(=O)C3C4CCC(C4)C3C2=O)c1 (stereo not given) | 15.2 | -0.2 | 4.1 | -0.41 | 0.246 | -0.0288
O=C(CCC1COc2ccccc2O1)NCC1COc2ccccc2O1 (stereo not given) | 8.4 | . | 6.7 | -0.18 | -9.64* | -0.205
CC(NC(=O)c1ccccc1)c1ccc(F)cc1 (stereo not given) | 7.7 | -1.3 | . | . | . | .
Cc1ccc(-c2cn(S(=O)(=O)c3cccc4nsnc34)nc2N)cc1 | 12.9 | -1.2 | -0.5 | -1.05 | -7.76* | 0.344
C=CCN(CC=C)CC(O)Cn1c2ccccc2c2ccccc21 (stereo not given) | 7.8 | . | 17.1 | -0.22 | -3.45* | 0.627
O=C(CSc1nnc2scc(-c3ccccc3)n12)N1CCN(Cc2ccccc2)CC1 | 4.8 | . | 4.6 | 1.11 | -1.28 | 2.09*
CCC(CC)C(=O)Nc1cccc(S(=O)(=O)c2cccc(NC(=O)C(CC)CC)c2)c1 | 23.3 | -0.1 | -0.9 | -0.85 | 0.00454 | -0.301
Cc1sc2nc(SCC(=O)c3cc(C)n(CC4CCCO4)c3C)n(C(C)C)c(=O)c2c1C (stereo not given) | 3.2 | -0.4 | 2.1 | 0.29 | -4.09* | 2.03
CCOC(=O)c1ccc2[nH]cc(C(C)=O)c(=O)c2c1 | 13.3 | . | 52.7* | -0.51 | 0.00116 | 0.0146
CCCSc1nc2sc3c(c2c(=O)[nH]1)CCN(Cc1ccccc1)C3 | 5.8 | -0.3 | 92.4*[fluorescence artefact?] | 0.76 | -5.86* | 0.574
N#CC1=C(N)OC2=C(CC/C2=C\c2ccccc2Cl)C1c1ccccc1Cl (stereo not given) | 7.0 | -4.0 | . | . | . | .
CCCCNc1c(C(=O)OCC)c(C)nc2c1cnn2CC | . | . | . | . | . | -0.951
O=C(COc1ccccc1Br)NCc1ccccn1 | 63.4* | -0.6 | 5.0 | 0.07 | 0.504 | -2.32
COc1ccc(S(=O)(=O)N(CC(=O)N2CCN(c3ccccc3)CC2)c2ccccc2)cc1 | 41.7* | -0.4 | 9.2 | 0.07 | 0.204 | -1.29
Cc1oc(C)c2c(=O)ccc3c(c12)OC(N)=C(C#N)C3c1ccccc1Cl (stereo not given) | 6.2 | 1.6 | 96.8*[fluorescence artefact?] | 1.78 | -2.22 | -0.307
CC(C)(C)OC(=O)CNC(=O)c1[nH]cnc1C(=O)N[C@@H](CCCCNC(=O)OC(C)(C)C)C(=O)OC(C)(C)C | . | . | . | . | -0.997 | 2.81*
CCOC(=O)Cc1csc(NC(=O)c2ccc3c(c2)OCO3)n1 | 3.5 | -2.1 | -1.0 | 0.44 | -0.63 | 0.443
CCCC(=O)N1CCN(c2ccc([N+](=O)[O-])c(NC(C)c3ccccc3)c2)CC1 (stereo not given) | 3.7 | -1.1 | 8.8 | -2.72 | -6.28* | -0.0887
COC(=O)c1cc(=O)nc2sc(-c3ccccc3)nn12 | 11.2 | -1.6 | -2.6 | -0.46 | -0.123 | -0.916
CCN(CCCNC(=O)C1CCC(=O)N1Cc1ccccc1Cl)c1cccc(C)c1 (stereo not given) | 2.9 | -1.5 | 3.5 | -0.45 | -1.26 | 0.0102
C=CCc1cc(Cl)ccc1OCCOCCNCCOC | 1.2 | . | . | 0.31 | . | .
CCOC(=O)CSc1nnc(CNc2cccc(Cl)c2)n1-c1ccccc1 | 4.5 | -0.6 | 5.8 | -0.16 | -5.55* | -0.0111
CCOC(=O)c1sc2nc(-c3ccccc3)ccc2c1N | 17.2 | -4.5 | . | . | . | .
